Assay results: ChEMBL document CHEMBL1125825, “Hydrophobicity parameters for platinum complexes” (J Med Chem, 1991)

Key:
P388 = assay: Optimal dose evaluated for antitumor activity against P388 murine leukemia cells in female DBA/2 mice.; type: functional, cell-based; conditions: Mus musculus
In short: (§1)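 P388 murine leukemia model in female DBA/2 mice given 10^6 cells on day 0. A single treatment was given on day 1 with the platinum complex freshly dissolved in 0.4% Klucel. T/C is the median survival time of treated mice relative to untreated controls.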

Mus musculus = species on record: Mus musculus; assay: Median survival time of treated mice with respect to untreated controls.; type: functional, organism-based; in short: as §1
[1] = Partition coefficient (logP); type: physicochemical; conditions: octanol/water
In short: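 Octanol/water shake-flask partitioning used equal phase volumes shaken at 300 agitations/min at 37 °C. Phases were separated at various times, and Pt in each phase was measured by graphite-furnace atomic absorption. P is the octanol Pt concentration divided by the aqueous Pt concentration, reported as log P, with the mean ± range of 6-10 independent experiments.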

Row | Substance | logP [1] | Optimal dose (P388) [µmol/kg] | T/C (Mus musculus) [%]
1 | cis-di-cyclopentylamino, dichloro platinum (II) [listing 1 of 2 here] |  | 572 | 172
2 | cis-di-cyclobutyleamino,di-chloro platinum (II) [listing 1 of 2 here] |  | 147 | 199
3 | cis-di-pyridinium,dinitrate platinum (II) [listing 1 of 2 here] |  | 105 | 125
4 | cis-di-methylamino, di-nitrate platinum (II) [listing 1 of 2 here] |  | 26 | 161
5 | cis-di-pyridinium (4-diaminomethane),di-nitrate platinum (II) [listing 1 of 2 here] |  | 495 | 110
6 | CISPLATIN [listing 1 of 2 here] |  | 27 | 200
7 | cis-di-methylamino,di-chloro platinum (II) [listing 2 of 2 here] |  | 76 | 175
8 | cis-di-cyclopentyleamino,di-nitrate platinum (II) [listing 1 of 2 here] |  | 51 | 193
9 | cis-di-cycloheptylamino,di-nitrate platinum (II) [listing 2 of 2 here] |  | 92 | 133
10 | cis-di-amonium, di-nitarte platinum (II) [listing 1 of 2 here] |  | 3.5 | 123
11 | cis-di-pyridinium (4-chloro),di-nitrate platinum (II) [listing 2 of 2 here] |  | 183 | 130
12 | cis-di-cyclohexylamino,di-nitrate platinum (II) [listing 2 of 2 here] |  | 97 | 173

Second part, led by results:

Row | logP [1] | Substance | Optimal dose (P388) [µmol/kg] | T/C (Mus musculus) [%]
13 | 0.81 | cis-di-cyclopentylamino, dichloro platinum (II) [listing 2 of 2 here] |  | 
14 | -1.68 | cis-di-methylamino,di-chloro platinum (II) [listing 1 of 2 here] |  | 
15 | -0.35 | cis-di-cycloheptylamino,di-nitrate platinum (II) [listing 1 of 2 here] |  | 
16 | -0.91 | cis-di-cyclohexylamino,di-nitrate platinum (II) [listing 1 of 2 here] |  | 
17 | 0.36 | cis-di-cyclobutyleamino,di-chloro platinum (II) [listing 2 of 2 here] |  | 
18 | -2.13 | cis-di-pyridinium (4-methanol),di-nitrate platinum (II) |  | 
19 | -3.28 | cis-di-methylamino, di-nitrate platinum (II) [listing 2 of 2 here] |  | 
20 | -3.36 | cis-di-amonium, di-nitarte platinum (II) [listing 2 of 2 here] |  | 
21 | -1.14 | cis-di-cyclopentyleamino,di-nitrate platinum (II) [listing 2 of 2 here] |  | 
22 | -0.83 | cis-di-pyridinium (4-diaminomethane),di-nitrate platinum (II) [listing 2 of 2 here] |  | 
23 | -1.41 | cis-di-pyridinium (4-acetyle),di-nitrate platinum (II) |  | 
24 | -1.06 | cis-di-pyridinium (4-chloro),di-nitrate platinum (II) [listing 1 of 2 here] |  | 
25 | -1.59 | cis-di-pyridinium,dinitrate platinum (II) [listing 2 of 2 here] |  | 
26 | -0.32 | cis-di-isopropyleamino,dichloro platinum (II) |  | 
27 | -2.19 | CISPLATIN [listing 2 of 2 here] |  | 
